Test results reported in ChEMBL document CHEMBL5724801, “EUbOPEN Chemogenomics Library - Multiplex” (2024).
“And” between values parts separate entries of the source, which are not always exact repeats. Equal values may be shown once.

Assays:
[1] = system: HEK-293T; experiment: Multiplex assay against HEK293T; format: toxicity, cell-based; details: human
Procedure, shortened: (§1)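 Live cells were stained at seeding with Hoechst33342, BioTracker Green Microtubule Cytoskeleton Dye, MitoTracker Red and Annexin V Alexa Fluor 680, then imaged on a CQ1 microscope at 37°C and 5% CO2 after compound addition. CellPathfinder machine-learning gating split cells into Hoechst high-intensity objects or normal cells. Normal cells were split into healthy, pyknosed or fragmented nuclei, and pyknosed cells into mitotic or apoptotic. Tubulin, mitochondrial-mass and membrane-permeability phenotypes are per cents of healthy-nucleus cells.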

[2] = system: U2OS; experiment: Multiplex assay against U2OS; format: toxicity, cell-based; details: human; procedure, shortened: as §1
[3] = 12 h, 1 µM, compound concentration 1 uM
[4] = 12 h, 10 µM, compound concentration 10 uM
[5] = 24 h, 1 µM, compound concentration 1 uM
[6] = 24 h, 10 µM, compound concentration 10 uM
[7] = 48 h, 1 µM, compound concentration 1 uM
[8] = 48 h, 10 µM, compound concentration 10 uM

CC(C)CC(=O)Nc1cncc(-c2ccc3[nH]nc(-c4nc5c(-c6cccc(F)c6)cncc5[nH]4)c3c2)c1 [LORECIVIVINT]
Population Apoptotic (%) [1, 3]: 14.17% and 27.84% | Population Fragmented Nuclei (%) [1, 3]: 5.95% and 3.7% | Population Hoechst High Intensity Objects (%) [1, 3]: 0% | Population Membrane Permeable-Phenotype (%) [1, 3]: 0% and 14.29% | Population Mitochondria Different-Phenotype (%) [1, 3]: 48.15% and 42.86% | Population Mitotic Cells (%) [1, 3]: 85.83% and 72.16% | Population Normal (%) [1, 3]: 100% | Population Pyknosed Nuclei (%) [1, 3]: 64.86% and 89.81% | Population Tubulin-Different-Phenotype (%) [1, 3]: 64.81% and 57.14% | Total Cell Count [1, 3]: 185 and 108 | Population Apoptotic (%) [1, 4]: 42.93% and 42.98% | Population Fragmented Nuclei (%) [1, 4]: 3.44% and 7.88% | Population Healthy Nuclei (%) [1, 4]: 23.66% and 18.79% | Population Hoechst High Intensity Objects (%) [1, 4]: 0% | Population Membrane Permeable-Phenotype (%) [1, 4]: 3.23% | Population Mitochondria Different-Phenotype (%) [1, 4]: 19.35% and 6.45% | Population Mitotic Cells (%) [1, 4]: 57.07% and 57.02% | Population Normal (%) [1, 4]: 100% | Population Pyknosed Nuclei (%) [1, 4]: 72.9% and 73.33% | Total Cell Count [1, 4]: 262 and 165 | Population Apoptotic (%) [1, 5]: 54.44% and 66.67% | Population Fragmented Nuclei (%) [1, 5]: 8.33% and 5.61% | Population Hoechst High Intensity Objects (%) [1, 5]: 0.64% and 0% | Population Membrane Permeable-Phenotype (%) [1, 5]: 0% | Population Mitochondria Different-Phenotype (%) [1, 5]: 83.02% and 75% | Population Mitotic Cells (%) [1, 5]: 45.56% and 33.33% | Population Normal (%) [1, 5]: 99.36% and 100% | Population Pyknosed Nuclei (%) [1, 5]: 57.69% and 86.92% | Population Tubulin-Different-Phenotype (%) [1, 5]: 94.34% and 50% | Total Cell Count [1, 5]: 157 and 107 | Population Apoptotic (%) [1, 6]: 59.46% and 44.57% | Population Fragmented Nuclei (%) [1, 6]: 4.4% and 5.7% | Population Healthy Nuclei (%) [1, 6]: 25.79% and 17.54% | Population Hoechst High Intensity Objects (%) [1, 6]: 0.93% and 0% | Population Membrane Permeable-Phenotype (%) [1, 6]: 3.66% and 10% | Population Mitotic Cells (%) [1, 6]: 40.54% and 55.43% | Population Normal (%) [1, 6]: 99.07% and 100% | Population Pyknosed Nuclei (%) [1, 6]: 69.81% and 76.75% | Population Tubulin-Different-Phenotype (%) [1, 6]: 34.15% and 12.5% | Total Cell Count [1, 6]: 321 and 228 | Population Apoptotic (%) [1, 7]: 79.78% and 84.11% | Population Fragmented Nuclei (%) [1, 7]: 10.98% and 4.07% | Population Hoechst High Intensity Objects (%) [1, 7]: 1.2% and 0% | Population Mitochondria Different-Phenotype (%) [1, 7]: 82.46% and 45.45% | Population Mitotic Cells (%) [1, 7]: 20.22% and 15.89% | Population Normal (%) [1, 7]: 98.8% and 100% | Population Pyknosed Nuclei (%) [1, 7]: 54.27% and 86.99% | Population Tubulin-Different-Phenotype (%) [1, 7]: 73.68% and 63.64% | Total Cell Count [1, 7]: 166 and 123 | Population Apoptotic (%) [1, 8]: 54.1% and 55.85% | Population Fragmented Nuclei (%) [1, 8]: 3.22% and 5.44% | Population Healthy Nuclei (%) [1, 8]: 24.93% and 15.9% | Population Hoechst High Intensity Objects (%) [1, 8]: 0.27% and 0.42% | Population Membrane Permeable-Phenotype (%) [1, 8]: 2.15% and 5.26% | Population Mitochondria Different-Phenotype (%) [1, 8]: 30.11% and 18.42% | Population Mitotic Cells (%) [1, 8]: 45.9% and 44.15% | Population Normal (%) [1, 8]: 99.73% and 99.58% | Population Pyknosed Nuclei (%) [1, 8]: 71.85% and 78.66% | Population Tubulin-Different-Phenotype (%) [1, 8]: 15.05% and 18.42% | Total Cell Count [1, 8]: 374 and 240 | Population Apoptotic (%) [2, 3]: 45.16% and 22.22% | Population Fragmented Nuclei (%) [2, 3]: 2.6% and 2.94% | Population Healthy Nuclei (%) [2, 3]: 88.44% and 83.82% | Population Hoechst High Intensity Objects (%) [2, 3]: 0% | Population Membrane Permeable-Phenotype (%) [2, 3]: 5.23% and 5.26% | Population Mitotic Cells (%) [2, 3]: 54.84% and 77.78% | Population Normal (%) [2, 3]: 100% | Population Pyknosed Nuclei (%) [2, 3]: 8.96% and 13.24% | Population Tubulin-Different-Phenotype (%) [2, 3]: 7.84% and 9.65% | Total Cell Count [2, 3]: 346 and 136 | Population Apoptotic (%) [2, 4]: 60.48% and 43.06% | Population Fragmented Nuclei (%) [2, 4]: 3.46% and 6.63% | Population Healthy Nuclei (%) [2, 4]: 55.31% and 53.59% | Population Hoechst High Intensity Objects (%) [2, 4]: 0% | Population Membrane Permeable-Phenotype (%) [2, 4]: 4.46% and 6.19% | Population Mitochondria Different-Phenotype (%) [2, 4]: 0% and 2.06% | Population Mitotic Cells (%) [2, 4]: 39.52% and 56.94% | Population Normal (%) [2, 4]: 100% | Population Pyknosed Nuclei (%) [2, 4]: 41.23% and 39.78% | Population Tubulin-Different-Phenotype (%) [2, 4]: 8.04% and 1.03% | Total Cell Count [2, 4]: 405 and 181 | Population Apoptotic (%) [2, 5]: 65.71% and 37.04% | Population Fragmented Nuclei (%) [2, 5]: 3.06% and 4.14% | Population Healthy Nuclei (%) [2, 5]: 87.22% and 77.24% | Population Hoechst High Intensity Objects (%) [2, 5]: 0.28% and 0% | Population Membrane Permeable-Phenotype (%) [2, 5]: 2.87% and 3.57% | Population Mitotic Cells (%) [2, 5]: 34.29% and 62.96% | Population Normal (%) [2, 5]: 99.72% and 100% | Population Pyknosed Nuclei (%) [2, 5]: 9.72% and 18.62% | Population Tubulin-Different-Phenotype (%) [2, 5]: 5.73% and 4.46% | Total Cell Count [2, 5]: 361 and 145 | Population Apoptotic (%) [2, 6]: 54.77% and 33.33% | Population Fragmented Nuclei (%) [2, 6]: 3.76% and 6.3% | Population Healthy Nuclei (%) [2, 6]: 39.53% and 38.24%
